High-throughput results from PubChem BioAssay.
GalR3 antagonist = blocks the human galanin receptor 3 | HEK293 GalR3-CNG cAMP membrane potential fluorescence; galR3 body fused to GalR1 C-terminus | actives 0.44% (n = 360,000) | inhibition, % at 3 µM | AID 651719;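 active = inhibition above the screen-wide average plus 3 SD, cut at about 13% in these data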;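 also: forskolin and galanin both at EC90 stimulate the cells; cAMP rise reported by CNG channel membrane potential dye signal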
Target sequence (O60755 1-299 limits assumed): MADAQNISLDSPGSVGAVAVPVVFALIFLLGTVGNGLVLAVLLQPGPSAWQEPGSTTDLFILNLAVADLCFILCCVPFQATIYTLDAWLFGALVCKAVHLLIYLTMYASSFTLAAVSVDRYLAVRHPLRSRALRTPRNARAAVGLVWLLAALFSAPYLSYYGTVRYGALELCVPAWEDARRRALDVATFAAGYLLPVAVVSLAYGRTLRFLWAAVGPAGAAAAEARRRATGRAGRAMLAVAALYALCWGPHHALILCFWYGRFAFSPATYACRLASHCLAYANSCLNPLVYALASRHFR
OX1R antag-1 = blocks the human orexin 1 receptor | O43613 | CHO/OX1R cells, Fluo-8 calcium fluorescence, orexin A | inhibition, % at 5 µM | actives 0.43% (n = 330,000);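 active = inhibition above its plate's threshold, mean inhibition of all tested compounds on the plate plus 3 SD, cut at about 37% in these data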
Target sequence (O43613 whole entry, looked up): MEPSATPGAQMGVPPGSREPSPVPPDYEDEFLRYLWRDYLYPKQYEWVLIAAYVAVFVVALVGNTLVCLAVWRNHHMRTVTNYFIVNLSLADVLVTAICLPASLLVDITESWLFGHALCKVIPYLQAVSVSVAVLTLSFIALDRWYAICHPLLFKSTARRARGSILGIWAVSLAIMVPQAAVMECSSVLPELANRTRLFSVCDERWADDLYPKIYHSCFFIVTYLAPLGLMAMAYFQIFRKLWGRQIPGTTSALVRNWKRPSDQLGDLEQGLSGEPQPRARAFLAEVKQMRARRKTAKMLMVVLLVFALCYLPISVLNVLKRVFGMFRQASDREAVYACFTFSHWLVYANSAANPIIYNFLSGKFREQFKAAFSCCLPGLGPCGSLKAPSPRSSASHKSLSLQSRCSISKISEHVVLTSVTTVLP
CHO parental Ca = counter-screen for OX1R antagonists: effect in parental CHO cells | AID 463079 | inhibition, % at 5.6 µM | parental CHO-K1, ATP-induced calcium, Fluo-8 fluorescence | actives 0.63% (n = 330,000);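 active = inhibition above that plate's mean sample inhibition plus 3 SD, cut at about 26% in these data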
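Measured by: calcium-sensitive Fluo-8 fluorescence / Test system: CHO parental line / Controls: ATP-challenged DMSO wells low, unchallenged DMSO wells high / Measure: % inhibition / Compound: single nominal dose of 5.6 µM per compound / Replicates: single well per compound, no replicates / Reagent: ATP as calcium-mobilizing challenge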
OX1R antag-2 = antagonists of human orexin 1 receptor (OX1R); OX1R-expressing cells, FRET antagonist read-out; inhibition, % at 6.6 µM; actives 1.8% (n = 330,000); in the data active = inhibition mostly above about 38%, no sharp cut-off; inactive = mostly below about 40%
TAAR1 ag = human TAAR1 agonism | Q96RJ0 | CHO RD-HGA16 TAAR1, Fluo-8 calcium fluorescence; vehicle wells 0%, saturating PEA agonist 100% | activation, % at 3 µM | actives 0.99% (n = 360,000) | AID 624467;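 active = activation above the mean activation of all test compounds in the run plus 3 SD, cut at about 38% in these data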
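test system = CHO RD-HGA16 cells carrying human TAAR1 plus Gα16 | schedule = 17-24 h seeding, 75 min 37 °C dye, 30 min RT | compound dosing = 3 µM single concentration | control set = DMSO and PEA EC100 | replicates = n 1 | signal = Fluo-8 fluorescence, 5 s baseline then 140 s kinetic read | measure = percent activation vs PEA EC100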
TAAR1 antag = antagonists of human TAAR1; Q96RJ0; CHO RD-HGA16 TAAR1, Fluo-8 calcium fluorescence, antagonist; inhibition, % at 3 µM; actives 1.5% (n = 360,000);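 active = inhibition above a per-plate cutoff, the mean inhibition of test compounds on that plate plus 3 SD, cut at about 49% in these data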
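Material: CHO RD-HGA16 cells bearing hTAAR1; compound dosing: one-point dosing, 3 µM nominal final; schedule: dye loading 75 min at 37 °C, then 30 min room temperature; measured by: calcium fluorescence with Fluo-8; control set: vehicle and agonist controls; replication: n of 1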
OX1R HTRF conf = OX1R (human) antagonism, HTRF confirmed; shares compounds with OX1R antag-2; OX1R-expressing cells, HTRF antagonist assay; inhibition, % at 6.6 µM; actives 49% (n = 1,800); AID 492964; in the data active = inhibition above about 55%;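 also: CHO cells expressing OX1R stimulated with orexin A at about EC80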
CHO-K1 HTRF = counter-screen: parental CHO-K1 HTRF response | shares compounds with OX1R antag-2 | parental CHO-K1 cells, HTRF counterscreen | inhibition, % at 6.6 µM | actives 48% (n = 1,800) | AID 493232; in the data active = inhibition above about 17%
A number is an active result; i = inactive; nt = no result given; + = active, no number. Compounds with a hit are over-represented: about 4.3% of the library has one in this group of screens.

SMILES	GalR3 antagonist	OX1R antag-1	CHO parental Ca	OX1R antag-2	TAAR1 ag	TAAR1 antag	OX1R HTRF conf	CHO-K1 HTRF
COc1ccc(C(=O)CN2CCN(CCN3C(=O)c4cccc5cccc(c45)C3=O)CC2)cc1	i	i	i	91	i	i	i	21
C=CC[C@H](CC(=O)NCCO)C(=O)N[C@H](COC(=O)[C@@H](CC=C)Cc1ccc(F)cc1)c1ccccc1	i	i	i	i	i	i	nt	nt
COC(=O)N1C[C@H](OC(=S)Nc2ccc(OC)cc2OC)[C@H]2C[C@@H]1c1ccccc1O2	i	nt	nt	nt	i	i	nt	nt
COc1ccc([C@H]2CC(=O)C=C(c3cccc4c3sc3ccccc34)C2)cc1OC	i	i	i	i	i	i	nt	nt
NS(=O)(=O)c1ccc(CNC(=O)c2cc(-c3ccccn3)nc3ccc(Cl)cc23)cc1	i	i	i	84	i	i	59	i
O=c1ccn([C@@H]2O[C@H](CNCc3cccn3-c3ccncc3)[C@@H](O)[C@H]2O)c(=O)[nH]1	i	nt	nt	nt	i	i	nt	nt
O=C(Nc1ccc(Cl)c(-c2nc3ccccc3[nH]2)c1)c1ccc2c(c1)OCO2	i	i	i	82.2	i	i	84.1	i
C=CCNC(=O)CCC(=O)NNc1nc2ccccc2c2nc(-c3ccccc3)nn12	i	i	i	84	i	i	86	i
CCOC(=O)C1(C)CCCN1C(=O)c1ccc(OC)c(OC)c1 (stereo not drawn)	i	nt	nt	nt	i	i	nt	nt
COc1cc2c(cc1OC)CN(C(=O)c1cc(COc3ccccc3SC)on1)CC2	i	nt	nt	nt	i	i	nt	nt
CC(C)(C)c1cc[n+](-c2nc([O-])sc2C=O)cc1	i	i	i	79	i	i	72	74
Cc1ccc(S(=O)(=O)N2[C@@H](c3ccc(F)cc3)C(C(=O)O)=CC[C@H]2c2ccc(Cl)cc2)cc1	i	i	i	i	i	i	nt	nt
Nc1cc(=O)[nH]c(SCCSc2cc(Cl)ccc2Cl)n1	i	i	i	i	i	i	nt	nt
CN(C)C(=O)CSc1cnc2ccccc2n1	i	i	i	i	i	i	nt	nt
NC(=O)C1CCN(C2=C(NS(=O)(=O)c3ccc(Cl)cc3)C(=O)c3ccccc3C2=O)CC1	i	i	i	179.3	i	i	i	56.9
COc1ccc(C(=O)N2CCCC(C)(C(=O)NS(=O)(=O)C3CC3)C2)c(OC)c1 (stereo not drawn)	i	nt	nt	nt	i	i	nt	nt
Cc1cc(C)c(O)c(-c2cc(C(=O)NCCc3ccc(S(N)(=O)=O)cc3)[nH]n2)c1	i	i	i	98.0	i	i	i	i
COC(=O)[C@]1(Cc2ccccc2)N[C@H](CN(C)C(=O)c2ccc(C(C)(C)C)cc2)[C@@H]2C(=O)N(Cc3ccccc3)C(=O)[C@@H]21	i	i	i	i	i	i	nt	nt
CCN1C(=O)c2cccc3c(S(=O)(=O)NCc4cccnc4)ccc1c23	i	i	i	77.2	i	i	i	i
CCOC(=O)C1CCCN(S(=O)(=O)c2cc(OCC(=O)NC3CCCCC3)c(C)cc2Cl)C1 (stereo not drawn)	i	i	i	i	i	i	nt	nt
CC(NC(=O)c1ccc(N(C)C)c([N+](=O)[O-])c1)c1ccc(-n2ccnc2)cc1 (stereo not drawn)	i	i	i	i	i	i	nt	nt
Cc1ccc2ncnc(Nc3ccc(C)c(C)c3)c2c1	i	i	i	78	i	i	i	i
Cc1cc(C)n2[nH]c(=O)c(N=Nc3ccccc3)c2n1	i	i	i	188.3	i	i	i	86.4
O=C(CSc1nnc(CN2CCCC2)n1-c1ccccc1)c1ccc2c(c1)OCO2	i	i	i	i	i	i	nt	nt
COc1ccc(S(=O)(=O)N2CCCc3nc(-c4ccc(Br)cc4)ccc32)cc1	i	nt	nt	nt	i	i	nt	nt
SMILES	GalR3 antagonist	OX1R antag-1	CHO parental Ca	OX1R antag-2	TAAR1 ag	TAAR1 antag	OX1R HTRF conf	CHO-K1 HTRF
Cc1csc(NC(=O)CCCC(=O)O)c1-c1nc2ccccc2s1	i	i	i	i	i	i	nt	nt
COc1ccccc1/C=N/NC(=O)c1cccc(OC(F)(F)C(F)F)c1	i	i	i	i	i	i	nt	nt
CCOC(=O)N1CCC(NC(=S)Nc2ccc3nc(N4CCN(CC)CC4)cc(C)c3c2)CC1	i	i	i	i	i	i	nt	nt
CCOc1ccc(OCC(=O)c2c(O)c3ccccc3oc2=O)cc1	i	i	i	79.4	i	i	i	i
Cc1ccccc1N(CC(=O)NCCSc1ccccn1)S(=O)(=O)c1ccccc1	i	i	i	i	i	i	nt	nt
Nc1c([N+](=O)[O-])cc(-c2cnc[nH]2)cc1[N+](=O)[O-]	i	i	i	102.3	i	i	60.9	102.0
COc1ccc(OC)c(NC(=O)Nc2cccnc2)c1	i	nt	nt	nt	i	i	nt	nt
CNc1ccc(S(=O)(=O)NCC(=O)OC(C)C(=O)N(C)Cc2ccccc2)cc1[N+](=O)[O-] (stereo not drawn)	i	i	i	i	i	i	nt	nt
O=C(Nc1ccccc1)c1ccc(S(=O)(=O)Nc2cccc(O)c2)cc1	i	i	i	i	i	i	nt	nt
COc1c(C)cc(C(=O)C2CCCN(C(=O)c3cccc(F)c3)C2)cc1C (stereo not drawn)	i	i	i	105.7	i	i	87.7	i
CCc1ccc(CCC(=O)N2CCN(S(=O)(=O)c3ccc(Br)cc3)CC2)cc1	i	nt	nt	nt	i	i	nt	nt
O=C(Nc1nc(-c2ccc(S(=O)(=O)N3CCCCCC3)cc2)cs1)c1ccccc1	i	i	i	i	i	i	nt	nt
CCOc1cc(/C=C2\NC(=O)NC2=O)cc([N+](=O)[O-])c1O	i	i	i	128	i	i	58	69
CC1Cc2ccccc2N1C(=O)CCS(=O)(=O)c1cccc2nonc12 (stereo not drawn)	i	i	i	85	i	i	i	23
COc1cccc(C(=O)N(Cc2cc3cc(C)ccc3[nH]c2=O)C(C)C)c1	i	i	i	77	i	i	68	i
Cn1nc(C(=O)N2CCN(c3cccc(Cl)c3)CC2)c2c1-c1ccccc1S(=O)(=O)C2	i	i	i	i	i	i	nt	nt
O=C(CC[C@H]1O[C@@H](n2ccc(=O)[nH]c2=O)[C@H](O)[C@@H]1O)N1CCN(Cc2cccc3ccccc23)CC1	i	nt	nt	nt	i	i	nt	nt
Cc1cc(C=C2C(=O)c3ccccc3C2=O)c(C)n1C	i	i	i	92	i	i	i	i
COc1ccccc1NC(=O)c1nn(-c2cccc(C(F)(F)F)c2)ccc1=O	i	i	i	81.8	i	i	66.1	i
CN(CC(=O)NC1CCCCC1)S(=O)(=O)c1cccc2nsnc12	i	i	i	94.9	i	i	55.7	36.6
COC(=O)C1=C(C)N(C)C(=NCc2ccc(OC)cc2)NC1c1ccccc1 (stereo not drawn)	i	nt	nt	nt	i	i	nt	nt
OCCCCCN=c1cc(-c2ccccc2)oc2ccc(Cl)cc12	i	i	i	81.6	i	i	i	53.6
O=C(CCNC(=O)c1ccc(Cl)cc1)Nc1ccccc1N1CCCCC1	i	i	i	i	i	i	nt	nt
CC(C)c1cc[n+](-c2nc([O-])sc2C=O)cc1	i	i	i	98	i	i	i	64
CC1CCC/C(=N/Nc2ccc([N+](=O)[O-])cc2[N+](=O)[O-])C1 (stereo not drawn)	i	i	i	107	i	i	i	27
C=CCn1c(SCC(=O)N(CC)C2CCS(=O)(=O)C2)nc2scc(-c3ccccc3)c2c1=O (stereo not drawn)	i	nt	nt	nt	i	i	nt	nt
